# Compound activity (PubChem)
# In the library only some 1.9% were active in any assay of this set; here they are far more common.
# CHRM5 agonist: CHRM5 agonism in calcium assay. P08912. CHO-K1 hM5 cells, Fluo-8 calcium fluorescence; 0% DMSO wells, 100% maximal acetylcholine response. activation, % at 3 µM. hit rate 0.19% among 360,000;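 active = activation above the run's mean over test compounds plus 3 SD, cut at about 23% in these data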;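 also: signal is peak over basal fluorescence ratio across the kinetic read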
# Target sequence (P08912 whole entry, looked up): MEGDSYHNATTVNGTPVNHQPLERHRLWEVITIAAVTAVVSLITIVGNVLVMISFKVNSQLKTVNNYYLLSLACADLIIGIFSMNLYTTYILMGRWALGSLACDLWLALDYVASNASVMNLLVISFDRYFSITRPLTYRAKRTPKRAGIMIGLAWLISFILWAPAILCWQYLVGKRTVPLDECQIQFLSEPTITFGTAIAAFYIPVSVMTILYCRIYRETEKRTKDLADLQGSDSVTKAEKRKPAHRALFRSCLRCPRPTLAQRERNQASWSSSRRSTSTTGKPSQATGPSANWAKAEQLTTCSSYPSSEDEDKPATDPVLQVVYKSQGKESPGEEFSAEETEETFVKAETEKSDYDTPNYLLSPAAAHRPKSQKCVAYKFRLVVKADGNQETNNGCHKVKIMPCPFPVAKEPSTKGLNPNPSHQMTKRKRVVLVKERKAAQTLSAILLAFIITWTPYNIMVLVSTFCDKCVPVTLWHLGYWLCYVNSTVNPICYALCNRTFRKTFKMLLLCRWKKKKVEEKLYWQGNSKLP
# CHRM5 PAM: potentiates acetylcholine response at human M5 receptor | CHO-K1 hM5, Fluo-8 calcium, ACh EC20 PAM; 0% = ACh EC20, 100% = ACh EC100 | AID 624038 | hit rate 0.3% among 360,000 | P08912 | activation, % at 3 µM;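 active = activation above the run cutoff, the mean activation of all test compounds plus 3 SD, cut at about 18% in these data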
#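 Measured by: Fluo-8 calcium fluorescence; material: human M5 receptor in CHO-K1 cells; schedule: Post-acetylcholine fluorescence recording 140 s; benchmarks: low control EC20 acetylcholine (0%), high control EC100 acetylcholine (100%); read-out: Max/basal fluorescence ratio as % of EC20–EC100 ACh window; compound: single dose, 3 µM nominal final test concentration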
# M4 ag: CHRM4 agonism in calcium assay; CHO-K1 hM4/Gqi5, Fluo-8 calcium fluorescence; vehicle 0%, full acetylcholine response 100%; activation, % at 3 µM; hit rate 0.14% among 360,000; AID 624127;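 active = activation above the run mean over all test wells plus 3 SD, cut at about 32% in these data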;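 also: peak over basal fluorescence ratio per well then scaled between controls; 0% = DMSO wells and 100% = acetylcholine at EC100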
# M4 antag: blocks acetylcholine activation of human M4 receptor. hit rate 0.73% among 360,000. AID 624125. P08173. CHO-hM4 cells, ACh EC80, Fluo-8 calcium fluorescence. inhibition, % at 3 µM;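 active = inhibition above its plate's cutoff, the mean inhibition of sample wells plus 3 SD, cut at about 27% in these data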;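 also: 0% = acetylcholine EC80 with DMSO and 100% = DMSO without agonist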
# M5 antag: CHRM5 antagonism in calcium assay | hit rate 0.59% among 360,000 | AID 624040 | inhibition, % at 3 µM | CHO-hM5 cells, Fluo-8 calcium fluorescence, ACh EC80 | P08912;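 active = inhibition above a per-plate cutoff, the mean of that plate's test compounds plus 3 SD, cut at about 27% in these data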;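 also: 0% = acetylcholine EC80 with DMSO and 100% = DMSO without agonist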
# CHRM4 PAM: CHRM4 positive allosteric modulation | P08173 | CHO-K1 hM4/Gqi5, Fluo-8 calcium fluorescence, ACh EC20; 0% = ACh EC20, 100% = maximal ACh | hit rate 0.4% among 360,000 | activation, % at 3 µM | AID 624126;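 active = activation above its plate's cutoff, the mean activation of sample wells plus 3 SD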
# The depositor's hits bear a star; ! = not confirmed by another sample.
SMILES,CHRM5 agonist,CHRM5 PAM,M4 ag,M4 antag,M5 antag,CHRM4 PAM
Cc1ccc2nc(CN(C)C(=O)[C@H]3O[C@@H](n4ccc(N)nc4=O)[C@H](O)[C@@H]3O)[nH]c2c1,2,4,1,-3,1,6
O=C(N/C(=C/c1cccnc1)C(=O)N1CCOCC1)c1ccccc1,-3,2,1,-8,5,21*
CN(C)c1ccc(/C=C/C(=O)c2c(O)c3ccccc3oc2=O)cc1,26*,-11,6,6,18,-13
CC1CNCCN1S(=O)(=O)c1cccc2cnccc12 (stereo unspecified),52*!,-19,6,-5,4,-2
O=C(COC(=O)c1cc(Br)ccc1O)NNC(=O)c1cccs1,1,3,3,0,5,9
Cc1ccsc1C(=O)OCC(=O)Nc1cccc(S(=O)(=O)N2CCCCC2)c1,2,0,7,-3,0,-3
Cc1nc2ccc(NS(=O)(=O)c3ccc4c(c3)OCCO4)cc2s1,9,-13,11,27*,25,2
O=C(CCn1c(=O)c2cccn2c2cccnc21)NCCCN1CCN(c2ccc(F)cc2)CC1,-4,-4,1,9,1,-4
Cc1cc(C)n2ncc(C(=O)NCc3ccccc3)c2n1,0,31*,1,-5,20,4
COc1ccc(N2CCN(C(=S)Nc3ccccc3)CC2)cc1,1,-3,1,-3,10,-3
C[C@H](CO)N1C[C@H](C)[C@H](CN(C)S(=O)(=O)c2ccc(Cl)cc2)OCc2cnnn2CCCC1=O,1,2,1,3,-10,-2
O=C1CCCc2c1nc(-c1ccc(F)cc1)n2O,4,20*,1,9,-11,20
COc1ccc(CNC(=O)C2CCN(S(=O)(=O)c3ccc4nc5c(c(C(=O)O)c4c3)CCCC5)CC2)cc1,7,9,0,-9,4,7
CC(=O)Nc1cccc(-c2ccnc3c2CC(C(=O)NCCc2ccccc2)O3)c1 (stereo unspecified),2,7,6,-11,-19,1
COc1ccc(CN(CCC(c2ccc(F)cc2)C2CCOC(C)(C)C2)C(=O)c2ccco2)cc1 (stereo unspecified),0,-20,7,30*,36*,-22
CC1CCCCN1C(=O)CSc1nc(-c2ccccc2)cc(=O)[nH]1 (stereo unspecified),1,20*,2,-3,-9,9
C[C@H](NC(=O)c1ncn2c1C(=O)NC[C@H]2C)C(=O)OC(C)(C)C,1,-2,1,-2,-1,2
O=c1nc(SCc2ccccc2Cl)nc(-c2ccc(Cl)cc2)[nH]1,2,1,0,-4,-6,-3
CCc1ccccc1N(CC(=O)NCc1ccccc1)C(=O)CCC(=O)Nc1ccccn1,0,-3,1,7,12,7
O=C(Nc1ccccc1Cl)c1cc(S(=O)(=O)N2CCOCC2)cs1,-3,-1,2,3,0,0
Cc1ccc(-n2c(-c3ccccc3)c[n+]3c2CCc2ccccc2-3)c(C)c1,-14,-22,4,26,35*,-20
OC(CCN1CCCCC1)(c1ccccc1)c1ccccc1,-1,-18,1,100*,99*,-18
FC(F)(F)c1cc(Cl)c2nc(-c3ccco3)c(Cc3ccccc3C(F)(F)F)n2c1,4,5,4,45*,2,-9
C[C@@H](CO)NC(=O)[C@H]1O[C@@H](n2cnc3c(N)ncnc32)[C@H](O)[C@@H]1O,4,3,0,0,2,1
CCCCC(CC)C(=O)Nc1cc(=O)[nH]c2nc3ccccc3n12 (stereo unspecified),-3,-5,0,-7,12,0
SMILES,CHRM5 agonist,CHRM5 PAM,M4 ag,M4 antag,M5 antag,CHRM4 PAM
C(#Cc1ccccc1)C[N+]1(CC#Cc2cccc3ccccc23)CCCC1,-10,-20,1,5,29*,-14
O=C(O)c1ccc(NC2=C/C(=N/S(=O)(=O)c3cccs3)c3ccccc3C2=O)cc1,1,2,4,-1,4,3
O=C1CSC(c2ccccc2)N1c1ccc([N+](=O)[O-])cc1 (stereo unspecified),-22,-15,0,33*,19,-14
Cc1ccc(NC(=O)C2CCN(S(=O)(=O)c3cc([N+](=O)[O-])ccc3Cl)CC2)nc1,1,-21,16,21,18,-9
C=CCn1c(=N)n(CC(O)c2ccco2)c2ccccc21 (stereo unspecified),-2,29*,1,14,8,17*
Cc1ccc(C(C(=O)NC2CCCCC2)N2CCCC2)cc1 (stereo unspecified),-11,-13,0,3,-2,-10
O=C(NCc1cccc(Cl)c1)c1cc(COc2ccc3ncccc3c2)on1,4,-23,17,11,22,-8
CCOC(=O)c1cccc(NC(=O)CC2Oc3ccccc3NC2=O)c1 (stereo unspecified),-2,-7,5,-7,2,-5
COc1ccc(CCNC(=O)CN2C(=O)NC(c3ccccc3)(c3ccccc3)C2=O)cc1,-1,-13,9,5,18,-2
Cc1nn(CCCC(=O)Nc2cccnc2Cl)c(C)c1[N+](=O)[O-],0,0,1,29*,3,12
Cc1ccccc1CN1CCC(CNC(=O)C2CCCN(c3ncnc4c3nc3n4CCCCC3)C2)CC1 (stereo unspecified),-10,-15,3,63*,16,-22
CCn1c(SCC(=O)N2CCCC2)nc2c(c1=O)SC(C)C2 (stereo unspecified),0,-14,-1,84*,4,-16
CCOC(=O)CSc1nc2c(cnn2-c2ccc(C)cc2)c(=O)[nH]1,-7,1,1,-22,-6,19*
Cc1ccc(C)c(/C(O)=C2\C(=O)C(=O)N(CCCn3ccnc3)C2c2cccnc2)c1 (stereo unspecified),-1,20*,0,-13,8,6
Cc1cccc(C)c1-n1nnnc1C1(C)CCC(=O)N1Cc1ccc(F)cc1 (stereo unspecified),2,3,1,-6,3,5
Cc1ccc(Cl)cc1N1CCN(C(=O)C2CCN(S(=O)(=O)c3c(C)nn(C)c3C)CC2)CC1,7,-26,21,26,30*,-16
C=CCN1C(=O)/C(=C/C=C2/N(CC)c3ccc(S(=O)(=O)N(C)C)cc3N2CC)SC1=S,24*,-7,5,0,-7,-11
CCCC(=O)Nc1ccc(C(=O)NNC(=S)NC(=O)c2cccs2)cc1,1,-1,0,-9,-2,13
O=C(O)CSC1c2ccccc2C(=O)N1c1ccccc1 (stereo unspecified),-7,37*,0,-14,-4,0
Cn1c(CN2CCCCC2)nc2cc(NS(=O)(=O)c3ccc(Cl)cc3)ccc21,19,-6,43*,1,0,3
O=S1(=O)CCS(=O)(=O)C1c1ccccc1,8,20*,0,16,-8,-1
CNc1nc(NCc2ccc(C)cc2C)c2sccc2n1,5,-8,7,1,12,-6
CCOC(=O)c1c(NC(=O)CSc2nnc(-c3ccco3)o2)sc(C)c1C,-2,0,1,0,2,36*
O=C(Nc1ccccc1)Nc1cc(OCC(F)(F)F)cc(OCC(F)(F)F)c1,1,-18,12,10,47*,-16
